Results taken from ChEMBL document CHEMBL1208780, “Tetrahydropyridine derivatives with inhibitory activity on the production of proinflammatory cytokines: part 3” (Bioorg Med Chem Lett, 2010).
Active and inactive are the calls of the source. No cut-off for these calls is given here.

Experiments:
Mus musculus [1] = assay: Antiinflammatory activity in po dosed mouse assessed as inhibition of LPS-induced TNFalpha production administered 30 mins before LPS challenge measured after 1 hr by ELISA; format: functional; settings: read-out: ID50 (the source's name)
Summary of the method: (§1)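 Groups of five mice were used. ID50 came from a least-squares linear regression of % inhibition against log dose, with 95% confidence intervals by Fieller's theorem.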

Blood [2] = assay: Antiinflammatory activity in human whole blood assessed as inhibition of LPS-induced TNFalpha production at 1 uM after 6 hrs by immunoassay; format: functional
Blood [3] = assay: Antiinflammatory activity in human whole blood assessed as inhibition of LPS-induced TNFalpha production after 6 hrs by immunoassay; format: functional, tissue-based
Summary of the method: (§2)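 Values are the mean and SD of three to four determinations. IC50 came from a least-squares linear regression of % inhibition against log concentration, with 95% confidence intervals by Fieller's theorem.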

Blood [4] = assay: Antiinflammatory activity in human whole blood assessed as inhibition of LPS-induced IL-6 production after 6 hrs by immunoassay; format: functional, tissue-based; summary of the method: as §2
Mus musculus [5] = assay: Antiinflammatory activity in po dosed mouse assessed as inhibition of LPS-induced IL1-beta production administered 2 hrs after LPS challenge; format: functional; settings: read-out: ID50 (the source's name); summary of the method: as §1
[6] = molecular target: T1, Mitogen-activated protein kinase 12 (Homo sapiens, UniProt P53778); assay: Inhibition of p38-gamma
T1 sequence (P53778 whole entry): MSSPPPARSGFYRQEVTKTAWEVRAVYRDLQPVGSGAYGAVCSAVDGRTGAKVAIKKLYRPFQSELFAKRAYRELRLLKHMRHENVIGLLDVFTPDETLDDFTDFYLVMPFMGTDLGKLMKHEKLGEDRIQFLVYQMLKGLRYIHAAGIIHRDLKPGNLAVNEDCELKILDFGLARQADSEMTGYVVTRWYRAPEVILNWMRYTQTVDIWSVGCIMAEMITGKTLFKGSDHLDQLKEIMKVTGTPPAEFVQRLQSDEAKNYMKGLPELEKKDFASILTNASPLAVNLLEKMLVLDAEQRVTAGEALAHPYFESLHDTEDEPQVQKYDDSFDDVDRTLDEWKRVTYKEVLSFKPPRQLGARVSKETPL
Summary of the method: (§3)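 Kinase inhibition IC50 was the mean and SD of three to four determinations. It was derived by least-squares linear regression of % inhibition against log concentration, with 95% confidence intervals by Fieller's theorem.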

[7] = molecular target: Mitogen-activated protein kinase 11 (Homo sapiens, UniProt Q15759); assay: Inhibition of p38beta; summary of the method: as §3
Blood [8] = assay: Antiinflammatory activity in human whole blood assessed as inhibition of LPS-induced IL-8 production after 6 hrs by immunoassay; format: functional, tissue-based; summary of the method: as §2
Mus musculus [9] = species: Mus musculus; assay: Antiarthritic activity in DBA/1 mouse assessed as inhibition of collagen-induced arthritis; format: functional; settings: read-out: ID50 (the source's name); summary of the method: as §1
[10] = molecular target: Mitogen-activated protein kinase 14 (Homo sapiens, UniProt Q16539); assay: Inhibition of p38alpha; summary of the method: as §3
Rattus norvegicus [11] = assay: Antiarthritic activity in po dosed heat-killed mycobacterium tuberculosis-induced rat arthritis model assessed as decrease in paw volume administered BID for 7 days measured 24 hrs post last dose by plethysmometry; format: functional; settings: read-out: ID50 (the source's name)
Summary of the method: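 Adjuvant arthritis was established by day 18, and rats with injected-foot volume ≥2.75 mL were grouped to equal means. Test agents in 0.5% CMC were given orally at 5 mL/kg twice daily on days 18–24. Feet were measured by plethysmometer on days 18, 20, 23 and 25. The swelled-foot ratio (day 25/day 18, corrected by normal animals) gave % inhibition versus controls. n=5.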

[12] = molecular target: T2, Mitogen-activated protein kinase 13 (Homo sapiens, UniProt O15264); assay: Inhibition of p38delta; summary of the method: as §3
T2 sequence (O15264 whole entry): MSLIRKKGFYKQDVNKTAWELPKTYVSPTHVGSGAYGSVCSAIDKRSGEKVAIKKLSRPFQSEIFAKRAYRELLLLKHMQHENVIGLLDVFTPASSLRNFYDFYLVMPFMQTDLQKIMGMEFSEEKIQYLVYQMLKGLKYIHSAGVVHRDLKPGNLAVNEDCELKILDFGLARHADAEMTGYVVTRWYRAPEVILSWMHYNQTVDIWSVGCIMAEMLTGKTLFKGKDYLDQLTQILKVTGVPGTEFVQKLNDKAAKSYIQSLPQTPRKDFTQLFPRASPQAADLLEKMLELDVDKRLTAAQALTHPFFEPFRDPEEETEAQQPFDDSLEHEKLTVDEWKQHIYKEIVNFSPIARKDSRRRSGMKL

Mus musculus [13] = species: Mus musculus; assay: Antiarthritic activity in DBA/1 mouse assessed as inhibition of anti-collagen antibody-induced arthritis after 3 weeks; format: functional; settings: DBA/1, 504 h, read-out: ID50 (the source's name); summary of the method: as §1
Mus musculus [14] = assay: Antiinflammatory activity in po dosed mouse assessed as inhibition of LPS-induced IL-6 production; format: functional; settings: read-out: ID50 (the source's name); summary of the method: as §1
[15] = molecular target: T3, Mitogen-activated protein kinase 13 (Homo sapiens) (UniProt O15264); assay: Inhibition of p38delta at 10 uM
T3 sequence (whole entry): T2 sequence (O15264 whole entry)

Rattus norvegicus [16] = assay: Analgesic activity in po dosed heat-killed mycobacterium tuberculosis-induced rat arthritis model assessed as decrease in squeaking behavior after 72 hrs […]; format: functional; settings: read-out: ID50 (the source's name)
Blood [17] = assay: Antiinflammatory activity in human whole blood assessed as inhibition of LPS-induced IL1-beta production after 6 hrs by immunoassay; format: functional, tissue-based; summary of the method: as §2
[18] = molecular target: T4, Mitogen-activated protein kinase 12 (Homo sapiens) (UniProt P53778); assay: Inhibition of p38-gamma at 10 uM
T4 sequence (whole entry): T1 sequence (P53778 whole entry)

Rattus norvegicus [19] = assay: Antiarthritic activity in po dosed heat-killed mycobacterium tuberculosis-induced rat arthritis model assessed as decrease in paw volume administered QD for 20 days measured on day 21 by plethysmometry; format: functional; settings: read-out: ID50 (the source's name)

Mitogen-activated protein kinase 14, sequence (Q16539 whole entry): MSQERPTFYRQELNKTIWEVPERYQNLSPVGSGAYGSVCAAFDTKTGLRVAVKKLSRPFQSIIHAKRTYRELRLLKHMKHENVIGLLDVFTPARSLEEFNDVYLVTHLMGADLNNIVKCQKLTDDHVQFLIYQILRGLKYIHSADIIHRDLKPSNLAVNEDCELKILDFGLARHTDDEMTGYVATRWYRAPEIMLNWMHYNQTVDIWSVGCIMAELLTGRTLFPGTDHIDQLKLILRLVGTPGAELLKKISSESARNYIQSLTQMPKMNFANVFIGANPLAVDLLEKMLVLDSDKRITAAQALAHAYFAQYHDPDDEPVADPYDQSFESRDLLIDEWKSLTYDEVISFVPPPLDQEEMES
Mitogen-activated protein kinase 11, sequence (Q15759 whole entry): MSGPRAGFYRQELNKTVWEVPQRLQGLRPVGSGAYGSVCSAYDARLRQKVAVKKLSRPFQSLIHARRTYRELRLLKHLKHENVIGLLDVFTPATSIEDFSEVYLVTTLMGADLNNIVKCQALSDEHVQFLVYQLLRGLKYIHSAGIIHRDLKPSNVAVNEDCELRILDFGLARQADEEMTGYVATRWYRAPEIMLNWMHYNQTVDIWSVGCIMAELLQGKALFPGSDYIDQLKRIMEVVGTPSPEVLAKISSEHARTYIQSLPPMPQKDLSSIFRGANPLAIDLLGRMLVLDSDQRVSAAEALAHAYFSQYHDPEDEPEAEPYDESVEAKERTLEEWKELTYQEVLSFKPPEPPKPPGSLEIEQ

Fc1ccc(-c2[nH]cc(C3=C[C@H]4CCCN4CC3)c2-c2ccncc2)cc1
ED50 (Mus musculus [1]): 6.59 mg/kg
inhibition at 1 µM (Blood [2]): 49%

Fc1ccc(-c2[nH]cc(C3=CC4CCCCN4CC3)c2-c2ccncc2)cc1 (stereo not drawn)
ED50 (Mus musculus [1]): 2.27 mg/kg
IC50 (Blood [3]): 310 nM

Fc1ccc(-c2[nH]cc(C3=CCN4CCCCC4C3)c2-c2ccncc2)cc1 (stereo not drawn)
ED50 (Mus musculus [1]): 3.55 mg/kg
IC50 (Blood [3]): 810 nM

Fc1ccc(-c2[nH]cc(C3=CC4CCCN4CC3)c2-c2ccncc2)cc1 (stereo not drawn)
ED50 (Mus musculus [1]): 1.09 mg/kg
IC50 (Blood [3]): 42 nM

Fc1ccc(-c2[nH]cc(C3=CCN4CCCC4C3)c2-c2ccncc2)cc1 (stereo not drawn)
ED50 (Mus musculus [1]): 2.85 mg/kg
IC50 (Blood [3]): 600 nM

Fc1ccc(-c2[nH]cc(C3=C[C@@H]4CCCN4CC3)c2-c2ccncc2)cc1
IC50 (Blood [4]): 880 nM
ED50 (Mus musculus [1]): 0.93 mg/kg
ED50 (Mus musculus [5]): 8.63 mg/kg
IC50 [6]: > 10000 nM
IC50 (Blood [3]): 26 nM
IC50 [7]: 572 nM
IC50 (Blood [8]): 16 nM
ED50 (Mus musculus [9]): 2.38 mg/kg
IC50 [10]: 34 nM
ED50 (Rattus norvegicus [11]): 4.9 mg/kg
IC50 [12]: > 10000 nM
ED50 (Mus musculus [13]): 2.22 mg/kg
ED50 (Mus musculus [14]): 0.11 mg/kg
inhibition [15]: inactive
ED50 (Rattus norvegicus [16]): 2.9 mg/kg
IC50 (Blood [17]): 20 nM
inhibition [18]: inactive
ED50 (Rattus norvegicus [19]): 3.1 mg/kg
